Source: ChEMBL document CHEMBL4819134, “Design, synthesis and biological evaluation of imidazopyridazine derivatives containing isoquinoline group as potent MNK1/2 inhibitors” (Bioorg Med Chem, 2021)

Assays:
[1] = biological target: T1, MAP kinase-interacting serine/threonine-protein kinase 2 (Homo sapiens, UniProt Q9HBH9); conditions: Sf21, dose 500.0 nM, time 50.0 min
Target sequence in this assay (Q9HBH9 whole entry, looked up): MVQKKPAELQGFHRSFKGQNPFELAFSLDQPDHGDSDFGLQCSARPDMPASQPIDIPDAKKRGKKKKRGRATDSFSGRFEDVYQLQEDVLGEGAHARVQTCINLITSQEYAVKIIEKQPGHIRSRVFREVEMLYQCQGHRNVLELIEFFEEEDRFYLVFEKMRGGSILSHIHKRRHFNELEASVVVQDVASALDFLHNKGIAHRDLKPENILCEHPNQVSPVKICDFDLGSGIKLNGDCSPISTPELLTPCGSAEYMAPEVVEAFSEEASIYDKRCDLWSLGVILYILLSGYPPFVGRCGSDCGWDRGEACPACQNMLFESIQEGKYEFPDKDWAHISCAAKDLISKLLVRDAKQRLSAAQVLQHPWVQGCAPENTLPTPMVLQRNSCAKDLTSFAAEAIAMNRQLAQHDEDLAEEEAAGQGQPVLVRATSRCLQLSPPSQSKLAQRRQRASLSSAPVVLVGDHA

[2] = biological target: T2, MAP kinase-interacting serine/threonine-protein kinase 1 (Homo sapiens, UniProt Q9BUB5); conditions: Sf21, dose 500.0 nM, time 50.0 min
Target sequence in this assay (Q9BUB5 whole entry, looked up, the tested form may be a part): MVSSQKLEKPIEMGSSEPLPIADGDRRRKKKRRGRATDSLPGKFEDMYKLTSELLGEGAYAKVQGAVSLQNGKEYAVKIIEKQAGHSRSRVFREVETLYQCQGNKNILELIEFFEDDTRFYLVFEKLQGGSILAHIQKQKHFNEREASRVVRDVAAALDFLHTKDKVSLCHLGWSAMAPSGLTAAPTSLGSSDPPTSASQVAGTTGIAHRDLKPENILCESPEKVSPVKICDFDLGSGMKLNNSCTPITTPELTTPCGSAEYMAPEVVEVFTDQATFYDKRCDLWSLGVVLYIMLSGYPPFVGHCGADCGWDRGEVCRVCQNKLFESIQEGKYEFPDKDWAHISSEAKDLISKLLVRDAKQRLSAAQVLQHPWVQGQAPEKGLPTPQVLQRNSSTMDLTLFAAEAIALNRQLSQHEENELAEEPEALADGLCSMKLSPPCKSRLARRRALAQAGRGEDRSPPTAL

[3] = biological target: T1, MAP kinase-interacting serine/threonine-protein kinase 2; test: Inhibition of N-terminal GST-fused human full length recombinant MNK2 (1 to 465 residues) expressed in baculovirus-infected Sf21 cells using TATKSGSTTKNR as substrate preincubated with enzyme and substrate for 10 mins followed by ATP addition and measured after 40 mins by ADP-glo luminescence assay
Target sequence in this assay (Q9HBH9 whole entry): as the sequence (Q9HBH9 whole entry, looked up) above

DOHH-2 = test: Antiproliferative activity against human DOHH-2 cells assessed as reduction in cell viability incubated for 72 hrs by MTT assay; format: functional, cell-based; conditions: DOHH-2, 72 h
How it was run: (§1)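 Lymphoma cells seeded and grown 12 h, then exposed to serial compound concentrations in medium with 1‰ DMSO, each in triplicate, for 72 h. DMSO-only control. Viability read by MTT and normalized to DMSO control. IC50 derived by Logit method, mean ± SD of three independent determinations.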

[4] = biological target: T2, MAP kinase-interacting serine/threonine-protein kinase 1; test: Inhibition of N-terminal GST-fused human full length recombinant MNK1 (1 to 424 residues) expressed in baculovirus-infected Sf21 cells using TATKSGSTTKNR as substrate preincubated with enzyme and substrate for 10 mins followed by ATP addition and measured after 40 mins by ADP-glo luminescence assay
Target sequence in this assay (Q9BUB5 whole entry, the tested form may be a part): as the sequence (Q9BUB5 whole entry, looked up, the tested form may be a part) above

TMD8 [5] = test: Antiproliferative activity against human TMD8 cells assessed as reduction in cell viability incubated for 72 hrs by MTT assay; format: functional, cell-based; conditions: TMD8, 72 h
How it was run: as §1

TMD8 [6] = test: Induction of apoptosis in human TMD8 cells assessed as early apoptotic cells at 1 uM incubated for 24 hrs by AnnexinV-FITC/PE staining based flow cytometry (reference value: 4.35%); format: functional
How it was run: (§2)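 TMD-8 cells seeded at 1 × 10^5 per 2 mL well and treated 24 h at 0.25, 0.5 or 1 μM, with DMSO control. Cells washed twice in cold PBS and resuspended in binding buffer. Stained with annexin V-FITC for 15 min, then PI for 5 min, both at 37 °C in the dark. Analysed by flow cytometry.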

TMD8 [7] = test: Induction of apoptosis in human TMD8 cells assessed as late apoptotic cells at 0.5 uM incubated for 24 hrs by AnnexinV-FITC/PE staining based flow cytometry (reference value: 1.44%); format: functional
How it was run: as §2

TMD8 [8] = test: Induction of apoptosis in human TMD8 cells assessed as viable cells at 0.25 uM incubated for 24 hrs by AnnexinV-FITC/PE staining based flow cytometry (reference value: 94.2%); format: functional; conditions: read-out: Activity
How it was run: as §2

TMD8 [9] = test: Induction of apoptosis in human TMD8 cells assessed as early apoptotic cells at 0.25 uM incubated for 24 hrs by AnnexinV-FITC/PE staining based flow cytometry (reference value: 4.35%); format: functional
How it was run: as §2

TMD8 [10] = test: Induction of apoptosis in human TMD8 cells assessed as late apoptotic cells at 1 uM incubated for 24 hrs by AnnexinV-FITC/PE staining based flow cytometry (reference value: 1.44%); format: functional
How it was run: as §2

TMD8 [11] = test: Induction of apoptosis in human TMD8 cells assessed as late apoptotic cells at 0.25 uM incubated for 24 hrs by AnnexinV-FITC/PE staining based flow cytometry (reference value: 1.44%); format: functional
How it was run: as §2

[12] = biological target: AMP-activated protein kinase, AMPK (Homo sapiens) (UniProt P54646+O43741+P54619+Q9UGJ0+Q9Y478+Q13131+Q9UGI9); test: Inhibition of AMPK (unknown origin) at 500 nM; format: protein-complex assay
TMD8 [13] = test: Induction of apoptosis in human TMD8 cells assessed as viable cells at 0.5 uM incubated for 24 hrs by AnnexinV-FITC/PE staining based flow cytometry (reference value: 94.2%); format: functional; conditions: read-out: Activity
How it was run: as §2

TMD8 [14] = test: Induction of apoptosis in human TMD8 cells assessed as necrotic cells at 0.5 uM incubated for 24 hrs by AnnexinV-FITC/PE staining based flow cytometry (reference value: 0%); format: functional
How it was run: as §2

TMD8 [15] = test: Induction of apoptosis in human TMD8 cells assessed as necrotic cells at 1 uM incubated for 24 hrs by AnnexinV-FITC/PE staining based flow cytometry (reference value: 0%); format: functional
How it was run: as §2

[16] = biological target: Tyrosine-protein kinase BTK (Homo sapiens) (UniProt Q06187); test: Inhibition of BTK (unknown origin) at 500 nM
Chain of Tyrosine-protein kinase BTK (Homo sapiens) (Q06187 whole entry): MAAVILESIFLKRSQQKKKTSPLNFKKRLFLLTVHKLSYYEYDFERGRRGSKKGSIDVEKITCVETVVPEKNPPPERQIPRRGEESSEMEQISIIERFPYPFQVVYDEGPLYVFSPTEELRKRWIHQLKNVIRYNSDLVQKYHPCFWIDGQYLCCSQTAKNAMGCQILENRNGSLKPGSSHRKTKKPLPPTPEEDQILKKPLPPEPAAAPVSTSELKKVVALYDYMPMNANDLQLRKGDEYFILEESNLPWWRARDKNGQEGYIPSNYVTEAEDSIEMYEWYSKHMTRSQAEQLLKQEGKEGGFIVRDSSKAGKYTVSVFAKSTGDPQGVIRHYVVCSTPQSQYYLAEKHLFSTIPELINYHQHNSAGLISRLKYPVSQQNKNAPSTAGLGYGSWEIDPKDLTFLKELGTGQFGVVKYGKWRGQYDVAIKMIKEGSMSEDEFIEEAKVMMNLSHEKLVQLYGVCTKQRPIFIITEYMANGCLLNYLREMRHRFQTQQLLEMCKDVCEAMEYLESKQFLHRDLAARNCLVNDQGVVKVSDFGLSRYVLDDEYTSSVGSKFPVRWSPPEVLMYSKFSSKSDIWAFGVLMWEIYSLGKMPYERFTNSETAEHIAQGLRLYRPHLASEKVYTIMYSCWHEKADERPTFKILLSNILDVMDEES

[17] = biological target: Tyrosine-protein kinase JAK1 (Homo sapiens) (UniProt P23458); test: Inhibition of JAK1 (unknown origin) at 500 nM
Chain of Tyrosine-protein kinase JAK1 (Homo sapiens) (P23458 whole entry): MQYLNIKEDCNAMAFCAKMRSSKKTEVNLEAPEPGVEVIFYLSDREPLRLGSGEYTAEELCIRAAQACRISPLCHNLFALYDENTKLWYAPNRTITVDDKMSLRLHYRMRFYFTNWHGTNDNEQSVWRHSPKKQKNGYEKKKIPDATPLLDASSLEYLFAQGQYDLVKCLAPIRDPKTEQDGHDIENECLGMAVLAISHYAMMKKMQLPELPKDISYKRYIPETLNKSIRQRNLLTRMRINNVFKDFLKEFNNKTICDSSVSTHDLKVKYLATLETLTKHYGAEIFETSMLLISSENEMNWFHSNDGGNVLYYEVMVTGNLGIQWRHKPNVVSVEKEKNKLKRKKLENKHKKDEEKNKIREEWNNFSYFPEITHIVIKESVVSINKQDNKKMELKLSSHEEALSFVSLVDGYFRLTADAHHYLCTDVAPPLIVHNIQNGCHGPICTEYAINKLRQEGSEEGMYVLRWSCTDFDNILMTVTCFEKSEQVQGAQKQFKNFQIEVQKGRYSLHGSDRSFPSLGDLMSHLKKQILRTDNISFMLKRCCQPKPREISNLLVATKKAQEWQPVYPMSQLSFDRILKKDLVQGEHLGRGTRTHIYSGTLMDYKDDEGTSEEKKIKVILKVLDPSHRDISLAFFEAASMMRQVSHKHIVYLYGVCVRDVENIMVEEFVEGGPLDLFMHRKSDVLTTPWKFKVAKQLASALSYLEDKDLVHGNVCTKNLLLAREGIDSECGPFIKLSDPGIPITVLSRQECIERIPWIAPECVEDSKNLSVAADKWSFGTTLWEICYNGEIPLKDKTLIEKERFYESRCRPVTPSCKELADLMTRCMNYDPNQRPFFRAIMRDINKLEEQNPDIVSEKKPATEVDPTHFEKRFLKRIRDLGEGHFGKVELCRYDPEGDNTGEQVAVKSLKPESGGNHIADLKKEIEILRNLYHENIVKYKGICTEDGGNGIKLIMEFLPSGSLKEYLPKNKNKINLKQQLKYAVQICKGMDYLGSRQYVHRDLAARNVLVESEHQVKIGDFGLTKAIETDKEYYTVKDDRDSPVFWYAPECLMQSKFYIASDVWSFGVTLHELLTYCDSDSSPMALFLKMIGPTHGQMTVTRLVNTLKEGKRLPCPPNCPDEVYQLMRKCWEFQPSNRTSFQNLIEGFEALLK

[18] = biological target: Macrophage colony-stimulating factor 1 receptor (Homo sapiens) (UniProt P07333); test: Inhibition of CSF1R (unknown origin) at 500 nM
Chain of Macrophage colony-stimulating factor 1 receptor (Homo sapiens) (P07333 whole entry): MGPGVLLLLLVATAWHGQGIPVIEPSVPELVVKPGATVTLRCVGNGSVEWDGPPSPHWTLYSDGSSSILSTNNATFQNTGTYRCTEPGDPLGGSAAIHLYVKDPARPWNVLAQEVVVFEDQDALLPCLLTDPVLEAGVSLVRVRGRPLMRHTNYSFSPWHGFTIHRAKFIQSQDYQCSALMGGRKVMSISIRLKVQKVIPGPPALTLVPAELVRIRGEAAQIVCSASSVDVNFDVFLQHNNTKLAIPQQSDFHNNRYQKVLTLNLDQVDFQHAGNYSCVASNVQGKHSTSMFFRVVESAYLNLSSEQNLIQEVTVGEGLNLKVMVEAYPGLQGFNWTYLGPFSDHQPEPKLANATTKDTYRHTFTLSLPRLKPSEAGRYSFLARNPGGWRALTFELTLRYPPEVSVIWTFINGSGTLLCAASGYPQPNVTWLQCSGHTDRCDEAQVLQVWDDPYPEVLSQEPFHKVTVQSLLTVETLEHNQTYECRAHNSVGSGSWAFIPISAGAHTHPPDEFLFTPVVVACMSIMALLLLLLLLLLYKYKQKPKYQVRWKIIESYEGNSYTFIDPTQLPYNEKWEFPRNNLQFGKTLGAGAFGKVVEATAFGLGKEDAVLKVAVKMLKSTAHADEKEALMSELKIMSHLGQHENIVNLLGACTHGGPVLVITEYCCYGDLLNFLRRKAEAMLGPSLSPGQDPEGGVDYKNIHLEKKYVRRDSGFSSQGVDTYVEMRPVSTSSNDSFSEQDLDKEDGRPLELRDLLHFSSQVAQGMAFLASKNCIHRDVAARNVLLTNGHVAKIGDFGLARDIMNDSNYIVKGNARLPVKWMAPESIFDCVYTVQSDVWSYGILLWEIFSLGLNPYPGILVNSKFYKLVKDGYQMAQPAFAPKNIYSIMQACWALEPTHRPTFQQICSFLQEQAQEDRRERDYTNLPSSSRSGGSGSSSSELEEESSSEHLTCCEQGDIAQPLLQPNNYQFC

TMD8 [19] = test: Induction of apoptosis in human TMD8 cells assessed as early apoptotic cells at 0.5 uM incubated for 24 hrs by AnnexinV-FITC/PE staining based flow cytometry (reference value: 4.35%); format: functional
How it was run: as §2

[20] = biological target: T3, Interleukin-1 receptor-associated kinase 4 (Homo sapiens) (UniProt Q9NWZ3); test: Inhibition of IRAK4 (unknown origin) at 500 nM
T3 sequence (whole entry): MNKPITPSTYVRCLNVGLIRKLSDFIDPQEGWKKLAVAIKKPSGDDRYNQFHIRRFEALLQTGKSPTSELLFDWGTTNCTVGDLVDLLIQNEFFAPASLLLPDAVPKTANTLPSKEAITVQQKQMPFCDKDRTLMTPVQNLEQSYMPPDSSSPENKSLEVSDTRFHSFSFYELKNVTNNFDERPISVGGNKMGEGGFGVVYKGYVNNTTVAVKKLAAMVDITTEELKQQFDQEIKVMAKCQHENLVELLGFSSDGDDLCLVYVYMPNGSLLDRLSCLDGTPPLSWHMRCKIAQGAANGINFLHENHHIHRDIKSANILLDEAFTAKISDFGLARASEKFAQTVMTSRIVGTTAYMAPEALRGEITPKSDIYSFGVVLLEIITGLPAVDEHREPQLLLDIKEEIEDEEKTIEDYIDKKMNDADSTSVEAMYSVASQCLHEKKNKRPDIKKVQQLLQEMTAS

[21] = biological target: Cyclin-dependent kinase 1 (Homo sapiens) (UniProt P06493); test: Inhibition of CDK1 (unknown origin) at 500 nM
Chain of Cyclin-dependent kinase 1 (Homo sapiens) (P06493 whole entry, looked up): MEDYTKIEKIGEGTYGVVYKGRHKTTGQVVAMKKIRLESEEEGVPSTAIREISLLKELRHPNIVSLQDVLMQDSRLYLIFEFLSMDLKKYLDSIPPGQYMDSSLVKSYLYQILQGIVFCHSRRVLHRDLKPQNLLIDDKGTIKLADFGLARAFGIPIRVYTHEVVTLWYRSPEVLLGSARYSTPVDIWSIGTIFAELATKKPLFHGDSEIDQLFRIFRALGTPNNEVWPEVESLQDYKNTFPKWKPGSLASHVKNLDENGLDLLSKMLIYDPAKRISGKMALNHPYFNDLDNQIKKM

TMD8 [22] = test: Induction of apoptosis in human TMD8 cells assessed as necrotic cells at 0.25 uM incubated for 24 hrs by AnnexinV-FITC/PE staining based flow cytometry (reference value: 0%); format: functional
How it was run: as §2

TMD8 [23] = test: Induction of apoptosis in human TMD8 cells assessed as viable cells at 1 uM incubated for 24 hrs by AnnexinV-FITC/PE staining based flow cytometry (reference value: 94.2%); format: functional; conditions: read-out: Activity
How it was run: as §2

| Compound | inhibition [1] [%] | inhibition [2] [%] | IC50 [3] [nM] | IC50 (DOHH-2) [nM] | IC50 [4] [nM] | IC50 (TMD8 [5]) [nM] | further results |
| --- | --- | --- | --- | --- | --- | --- | --- |
| O=C(c1ccc(-c2ccc3ncc(-c4cnc5ccccc5c4)n3c2)cc1)N1CCC(N2CCCCC2)CC1 | 48.8 | 71 |  |  |  |  |  |
| O=C(c1ccc(-c2ccc3ncc(-c4ccc5cnccc5c4)n3c2)cc1)N1CCC(N2CCOCC2)CC1 | 77.7 | 87.8 | 3.2 | 7550 | 4 | 4260 |  |
| N[C@@H]1CCCN(C(=O)c2ccc(-c3cn4c(-c5ccc6cnccc6c5)cnc4cn3)cc2)C1 |  |  | 26.7 | 3250 | 42 | 3100 |  |
| N#Cc1ccc(-c2cnc3ccc(-c4ccc(C(=O)N5CCOCC5)cc4)cn23)cc1 [TINODASERTIB] |  |  |  | 1620 |  | 2140 |  |
| O=C(c1ccc(-c2ccc3ncc(-c4ccc5ncccc5c4)n3c2)cc1)N1CCC(N2CCOCC2)CC1 | 34.9 | 49.8 |  |  |  |  |  |
| O=C(c1ccc(-c2ccc3ncc(-c4cnc5ccccc5c4)n3c2)cc1)N1CCC(N2CCOCC2)CC1 | 18.7 | 40.6 |  |  |  |  |  |
| O=C(c1ccc(-c2ccc3ncc(-c4ccc5ncccc5c4)n3c2)cc1)N1CCC(N2CCCCC2)CC1 | 2.41 | 62.8 |  |  |  |  |  |
| O=C(c1ccc(-c2ccc3ncc(-c4ccc5cnccc5c4)n3c2)cc1)N1CCC(N2CCCCC2)CC1 | 74.7 | 92.9 | 1.5 | 3820 | 2.4 | 4010 |  |
| O=C(c1ccc(-c2ccc3ncc(-c4ccc5cnccc5c4)n3c2)cc1)N1CCOCC1 | 106 | 93.7 | 25.7 |  | 7 |  |  |
| NC1CCN(C(=O)c2ccc(-c3cn4c(-c5ccc6cnccc6c5)cnc4cn3)cc2)CC1 |  |  | 18.5 | 12000 | 32.1 | 7570 |  |
| NC1CCN(C(=O)c2ccc(-c3ccc4ncc(-c5ccc6cnccc6c5)n4n3)cc2)CC1 |  |  | 15.7 | 541 | 14.5 | 2080 |  |
| NC1CCN(C(=O)c2ccc(-c3ccc4ncc(-c5ccc6cnccc6c5)n4c3)cc2)CC1 |  |  | 16.8 | 8300 | 5.2 | 2060 |  |
| N[C@H]1CCCN(C(=O)c2ccc(-c3ccc4ncc(-c5ccc6cnccc6c5)n4n3)cc2)C1 | 97.3 | 103 | 3.4 | 409 | 2.3 | 390 | Activity (TMD8 [6]): 9.3%; Activity (TMD8 [7]): 45.9%; viability at 0.25 µM (TMD8 [8]): 50.2%; Activity (TMD8 [9]): 30%; Activity (TMD8 [10]): 78.2%; Activity (TMD8 [11]): 19.8%; inhibition [12]: 10.2%; viability at 0.5 µM (TMD8 [13]): 44.6%; Activity (TMD8 [14]): 0.037%; Activity (TMD8 [15]): 0%; inhibition [16]: 4.1%; inhibition [17]: 6.5%; inhibition [18]: 11.6%; Activity (TMD8 [19]): 9.42%; inhibition [20]: 22.3%; inhibition [21]: 5.01%; Activity (TMD8 [22]): 0%; viability at 1 µM (TMD8 [23]): 12.5% |
| N[C@H]1CCCN(C(=O)c2ccc(-c3ccc4ncc(-c5ccc6cnccc6c5)n4c3)cc2)C1 |  |  | 2.5 | 6730 | 2.5 | 3460 |  |
| O=C(c1ccc(-c2ccc3ncc(-c4cnc5ccccc5c4)n3c2)cc1)N1CCNCC1 | 68.1 | 70.7 | 51.2 |  | 67.6 |  |  |
| N[C@@H]1CCCN(C(=O)c2ccc(-c3ccc4ncc(-c5ccc6cnccc6c5)n4c3)cc2)C1 |  |  | 8.9 | 6280 | 7.7 | 2300 |  |
| N[C@H]1CCCN(C(=O)c2ccc(-c3cn4c(-c5ccc6cnccc6c5)cnc4cn3)cc2)C1 |  |  | 19.4 | 5190 | 27.3 | 2560 |  |
| O=C(c1ccc(-c2ccc3ncc(-c4ccc5ncccc5c4)n3c2)cc1)N1CCOCC1 | 64 | 74.7 | 216 |  | 371 |  |  |
| N[C@@H]1CCCN(C(=O)c2ccc(-c3ccc4ncc(-c5ccc6cnccc6c5)n4n3)cc2)C1 |  |  | 6.6 | 400 | 9.4 | 2420 |  |
| O=C(c1ccc(-c2ccc3ncc(-c4ccc5cnccc5c4)n3c2)cc1)N1CCNCC1 | 77.7 | 98.7 | 2.9 | 8680 | 9.4 | 6640 |  |
| O=C(c1ccc(-c2ccc3ncc(-c4cnc5ccccc5c4)n3c2)cc1)N1CCOCC1 | 21 | 71 | 636 |  | 154 |  |  |
| O=C(c1ccc(-c2ccc3ncc(-c4ccc5ncccc5c4)n3c2)cc1)N1CCNCC1 | 49.9 | 73.5 |  |  |  |  |  |
